This is an account of results in PubChem BioAssay.

SMILES strings stand for the structures. Activity calls are given as the source filed them.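 The calls were made as follows, unless noted: active = inhibition at or above 50% relative to wild type and mutant plate controls; inactive = inhibition below 50%.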

The nature of test [1]: inhibitors of TNFa-induced NFkB p65 translocation, primary screen, imaging, HUVEC, MLSMR starter and 10KST1 sets (AID 438;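 active = inhibition above 20% together with a positive visual image hit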;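 also: compound added about 3h40 before a 20 min TNFalpha stimulation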;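 as to inhibition: signal is the nuclear over cytoplasmic p65 intensity ratio per well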). The settings on record: HUVEC TNFa-induced p65 nuclear translocation; cell count: measured here: nuclei count (cytotoxicity indicator), at 2.08 µM unless noted; inhibition: at 2 µM, stronger effect = higher value unless noted.
Test [2] is described as follows: inhibitors of E-selectin induction by TNFa, primary screen, imaging, HUVEC, immunofluorescence, MLSMR starter and 10KST1 sets (AID 487;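 active = visually confirmed hit in the image check and inhibition above 20%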;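 as to inhibition: signal is fraction of cell area covered by stained E-selectin grains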;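 as to nuclei count: 100% = median nuclei count of all wells on the same plate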). The conditions noted are these: HUVEC TNFalpha-induced E-selectin immunofluorescence imaging, at 2 µM; inhibition: stronger effect = higher value; nuclei count: measured here: cell number, toxicity.
A short description of test [3]: DUSP6 inhibitors restoring Erk phosphorylation by chemical complementation, primary imaging in DUSP6-transfected HeLa (AID 609;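 active = compounds giving at least 50% inhibition in the cell-based MKP-3 phosphatase rescue imaging test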;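 as to inhibition: phospho-Erk level distribution per well compared with pooled transfected vehicle control wells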). The settings on record: HeLa MKP-3 transfected, phospho-Erk imaging KS statistic, at 10 µM.
In test [4] the target is Dual specificity protein phosphatase 6 (Homo sapiens) (UniProt Q16828). The test is described as above. The conditions noted are these: HeLa MKP-3 transfected, phospho-Erk imaging KS statistic, at 10 µM, stronger effect = higher value.
Chain of Dual specificity protein phosphatase 6 (Homo sapiens) (Q16828 whole entry, looked up): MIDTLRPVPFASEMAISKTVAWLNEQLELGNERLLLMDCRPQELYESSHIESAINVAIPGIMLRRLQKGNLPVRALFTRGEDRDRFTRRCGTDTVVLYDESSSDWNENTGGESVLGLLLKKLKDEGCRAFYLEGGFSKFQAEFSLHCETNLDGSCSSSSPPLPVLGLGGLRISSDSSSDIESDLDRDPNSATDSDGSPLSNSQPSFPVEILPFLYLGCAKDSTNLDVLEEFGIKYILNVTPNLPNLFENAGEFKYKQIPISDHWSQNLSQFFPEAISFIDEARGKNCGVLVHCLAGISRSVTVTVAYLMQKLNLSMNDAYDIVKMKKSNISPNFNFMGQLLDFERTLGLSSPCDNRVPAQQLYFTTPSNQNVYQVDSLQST
The target in test [5] is Voltage-gated potassium channel subunit beta-2 (Rattus norvegicus) (UniProt P62483). Description: KvBeta enzyme negative modulators, primary screen, biochemical, NADPH fluorescence (AID 622;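 active = fluorescence slope higher than the sample average by over 3 SD, cut at about -0.22 in these data, passing the limit was not always enough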;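 also: slope of raw intensity against log time taken from 70 to 1610 s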). The settings on record: recombinant KvBeta, 4-cyanobenzaldehyde reduction, at 10 µM, stronger effect = higher value.
Chain of Voltage-gated potassium channel subunit beta-2 (Rattus norvegicus) (P62483 whole entry, looked up): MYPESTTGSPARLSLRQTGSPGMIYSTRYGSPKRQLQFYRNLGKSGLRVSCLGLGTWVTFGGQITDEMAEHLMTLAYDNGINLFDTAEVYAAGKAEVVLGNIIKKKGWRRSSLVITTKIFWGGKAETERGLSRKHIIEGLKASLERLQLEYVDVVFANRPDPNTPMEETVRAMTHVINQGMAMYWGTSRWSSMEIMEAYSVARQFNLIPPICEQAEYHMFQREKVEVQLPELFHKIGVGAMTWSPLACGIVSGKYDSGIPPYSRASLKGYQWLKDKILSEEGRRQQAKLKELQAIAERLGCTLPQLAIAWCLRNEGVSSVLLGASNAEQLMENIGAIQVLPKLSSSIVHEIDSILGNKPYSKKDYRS
Test [6] shares this target. Description: KvBeta positive modulators, primary screen, biochemical, NADPH fluorescence (AID 623;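 active = NADPH fluorescence slope more negative than the mean of all samples by about 3 SD, 99.7% confidence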;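 also: fluorescence intensity change per second fitted from 20 to 320 s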). The conditions noted are these: Recombinant KvBeta, NADPH fluorescence decrease slope, 10 min; at 10 µM; stronger effect = lower value.
In test [7] the target is Muscarinic acetylcholine receptor M4 (Homo sapiens) (UniProt P08173). Description: compounds altering M4/GIRK thallium flux, either direction, primary screen, M4 allosteric agonist project, cell-based, HEK293 M4/GIRK, BTC-AM (AID 625;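 active = fluorescence slope after compound addition differing from the mean of all tested samples at 99.7% confidence, mostly higher but some lower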;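 also: thallium influx through GIRK channels coupled to M4 in HEK293 cells with BTC-AM dye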). The conditions noted are these: at 10 µM, actives lie on both sides. The procedure, abridged: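 assay system = HEK293 cells with M4 receptor and GIRK channels | medium = pH 7.3 thallium assay buffer | doses = 10 µM final, single point | timing = cells overnight at 37 °C, BTC-AM loading 1 h, reads 2 min total | signal = BTC-AM fluorescence, 1 Hz kinetic reads | read-out = post-addition slope, 15–24 s, of baseline-normalized fluorescence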
Chain of Muscarinic acetylcholine receptor M4 (Homo sapiens) (P08173 whole entry, looked up): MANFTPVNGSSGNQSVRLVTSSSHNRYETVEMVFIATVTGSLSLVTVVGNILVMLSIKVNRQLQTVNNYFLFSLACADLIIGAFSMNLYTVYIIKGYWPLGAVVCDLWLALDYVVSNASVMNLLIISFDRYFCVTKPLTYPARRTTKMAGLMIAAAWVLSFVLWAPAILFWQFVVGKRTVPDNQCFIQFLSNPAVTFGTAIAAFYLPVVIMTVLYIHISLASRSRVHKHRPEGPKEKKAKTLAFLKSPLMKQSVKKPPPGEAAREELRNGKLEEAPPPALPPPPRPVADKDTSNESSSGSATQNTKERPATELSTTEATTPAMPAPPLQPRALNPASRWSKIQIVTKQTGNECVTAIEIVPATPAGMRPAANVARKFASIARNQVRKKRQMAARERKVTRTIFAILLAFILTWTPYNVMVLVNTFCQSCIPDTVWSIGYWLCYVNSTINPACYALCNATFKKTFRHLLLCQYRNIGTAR

Test [8] can be described thus: inhibitors of larval lipid processing in zebrafish, primary screen, whole organism, PED6 fluorescence, gall bladder and intestine (AID 686;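 active = a full or partial loss of lipid-probe fluorescence in the fish gall bladder, intestine or both, judged by eye; inactive = no fluorescence loss, or compound toxic to the fish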;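 also: larvae 5 to 7 days old with five fish per well; signal comes from phospholipase A2 cleavage of quenched PED6 carried via bile; overnight exposure to compound and PED6 before scoring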). The settings on record: Zebrafish larvae PED6 lipid processing, fluorescence scoring. The essentials:
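Also added: quenched phospholipase substrate PED6, 100 nM final, ingested by larvae; System: zebrafish larvae, 5-7 d; Quantity: 5 larvae per well; Compound: 20 µM single dose; Schedule: overnight compound and PED6 incubation; Read-out: visual per-well fluorescence inhibition score; Measured by: By-eye fluorescence microscopy; Medium: E3.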

A short description of test [9]: inhibitors of Chlamydomonas gravitaxis, primary screen, whole organism, Chlamydomonas reinhardtii, WT vs cilia-less mutant, absorbance, 96-well (AID 463189).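 Also: 0% = wild type cc124 cells in DMSO and 100% = ciliumless bld1 mutant cells.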 The settings on record: OD600 absorbance, 2 days, at 10 µM, stronger effect = higher value.
The mark [10] stands for this setting: measured here: cell density z-score.
Setting [11] is: measured here: nuclear c-Myc green intensity z-score.
Where [12] appears, read: measured here: nuclear pErk red intensity z-score, stronger effect = higher value.

The term inhibition denotes the drop in the measured response relative to a control, in per cent. Regarding `COC(=O)C(O)(c1ccc(NC(=O)c2ccco2)c(OC)c1)C(F)(F)F` (stereo unspecified), the cell count in test [1] is 569. Further, the inhibition in [1] was 3.2% (inactive); in [2], 1% (inactive); in test [4], -3.97% (inactive); in test [9], 0.634% (inactive). Also, the nuclei count in [2] is 152%. Further, the z-score in [3] (setting [10]) is -0.555; in test [3] (setting [11]), 0.637; in test [3] (setting [12]), 1.11. Moreover, the fluorescence slope in test [5] is -0.43 (inactive); in test [7], 0.00513 (inactive). Also, the NADPH fluorescence slope in test [6] is -5.3e-05 (inactive). For the same compound, in test [8], the compound was classed as inactive.

Regarding `CCn1c(O)c(C(=O)CC2NCCc3ccccc32)c(=O)n(CC)c1=S` (stereo unspecified), the cell count in [1] was 494. The inhibition was -7.2% (inactive) in test [1], -84.9% (inactive) in [2], 3.97% (inactive) in [4] and -9.64% (inactive) in test [9]. The nuclei count in test [2] turned out to be 120%. Also, the z-score in test [3] (setting [10]) is -1.06; in test [3] (setting [11]), -1.07; in test [3] (setting [12]), 1.31. The figures for the fluorescence slope in [5] and in test [7] were -0.399 (inactive) and 0.00707 (inactive), respectively. In test [6], the NADPH fluorescence slope was -1.1e-05 (inactive). Also, the compound was called inactive in [8].

As to `C=CCOC(=O)C1=C(C)OC(N)=C(C#N)C12C(=O)N(CN1CCOCC1)c1ccccc12` (stereo unspecified), the cell count in test [1] was determined as 388. Moreover, the inhibition was 0.7% (inactive) in [1], -73.4% (inactive) in [2], -4.59% (inactive) in [4] and 39.6% (inactive) in [9]. The same compound registered a nuclei count in test [2] of 88.4%. For the same compound, the z-score was -0.108 in [3] (setting [10]), 0.314 in [3] (setting [11]) and 1.06 in test [3] (setting [12]). For the same compound, the figures for the fluorescence slope in test [5] and in test [7] were -0.515 (inactive) and 0.00467 (inactive), respectively. Besides, the NADPH fluorescence slope in test [6] was 2.9e-05 (inactive). Also, the result in [8] was inactive.

The compound `C=CCOC(=O)C1=C(C)OC(N)=C(C#N)[C@@]12C(=O)N(CC(N)=O)c1ccccc12` yielded a cell count in test [1] of 473. For the same compound, the inhibition in [1] was -1.4% (inactive); in test [2], -499% (inactive); in test [4] it was 2.71% (inactive); in test [9], 1.7% (inactive). In addition, the nuclei count in test [2] is 193%. Also, the z-score in test [3] (setting [10]) is 0.623; in [3] (setting [11]) it was -0.273; in test [3] (setting [12]), 0.824. Moreover, the fluorescence slope in test [5] was -0.441 (inactive); in test [7], 0.00506 (inactive). Also, the NADPH fluorescence slope in test [6] is -5.7e-05 (inactive). Besides, the outcome in test [8] was inactive.

In turn, `O=C(CN1CCN(CCO)CC1)Nc1ccc(Cl)cc1C(=O)c1ccccc1` displayed a cell count in test [1] of 431. In addition, the inhibition is -4% (inactive) in test [1], -88.6% (inactive) in test [2], 11.9% (inactive) in test [4] and 12% (inactive) in [9]. This compound displayed a nuclei count in test [2] of 154%. The z-score in test [3] (setting [10]) was 0.92; in [3] (setting [11]), -0.897; in test [3] (setting [12]), 0.82. For the same compound, the fluorescence slope was -0.465 (inactive) in [5] and 0.00435 (inactive) in test [7]. In addition, in [6], the NADPH fluorescence slope was -0.000121 (inactive). Moreover, in test [8], the compound was called inactive.

Consider `COc1ccc(C2SCC(=O)Nc3c2c(=O)[nH]n3C2CCCCCC2)cc1` (stereo unspecified), for which the cell count in test [1] is 564. For the same compound, the inhibition is -7.2% (inactive) in [1], 70.4% (inactive) in [2], 2.71% (inactive) in test [4] and 29.9% (inactive) in test [9]. In [2], this compound came in with a nuclei count of 96%. Also, the z-score is 1.06 in [3] (setting [10]), 0.0384 in [3] (setting [11]) and -1.4 in test [3] (setting [12]). Besides, the fluorescence slope in test [5] was -0.478 (inactive); in test [7], 0.007 (inactive). The NADPH fluorescence slope in test [6] was -3e-05 (inactive). The result in [8] was inactive.

In the case of `COc1ccc2c(c1OC)C(=O)OC2c1c(O)n(C2CCCCC2)c(=O)[nH]c1=O` (stereo unspecified), the cell count in test [1] amounted to 572. Also, the inhibition in test [1] was -9.7% (inactive); in test [2] it was -2.8% (inactive); in test [4], 15.9% (inactive); in test [9], 6.27% (inactive). In test [2], the nuclei count came to 150%. The z-score in test [3] (setting [10]) came to 0.755; in test [3] (setting [11]) it was 0.301; in test [3] (setting [12]), 0.433. Also, the values for the fluorescence slope in test [5] and in test [7] were -0.379 (inactive) and 0.00555 (inactive), respectively. In test [6], the NADPH fluorescence slope was -7.1e-05 (inactive). The call in [8] was inactive.
